Screening results: PubChem BioAssay, Broad Institute
KDM4C inh: inhibitors of GASC-1 (KDM4C) histone demethylase, primary screen, biochemical, single concentration HTS | Lysine-specific demethylase 4C (Homo sapiens), Q9H3R0 | GST-KDM4C 2-372, H3K9me3 peptide, LANCE TR-FRET | inhibition, % at 12.5 µM | 0.15% of 96,000 active;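 active = mean replicate inhibition above about 25%, with at least 55% of replicates also reaching it, limit read from the data, passing the limit was not always enough; inconclusive = only one of those two conditions met; inactive = neither condition met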
Target sequence (Q9H3R0 2-372 limits assumed): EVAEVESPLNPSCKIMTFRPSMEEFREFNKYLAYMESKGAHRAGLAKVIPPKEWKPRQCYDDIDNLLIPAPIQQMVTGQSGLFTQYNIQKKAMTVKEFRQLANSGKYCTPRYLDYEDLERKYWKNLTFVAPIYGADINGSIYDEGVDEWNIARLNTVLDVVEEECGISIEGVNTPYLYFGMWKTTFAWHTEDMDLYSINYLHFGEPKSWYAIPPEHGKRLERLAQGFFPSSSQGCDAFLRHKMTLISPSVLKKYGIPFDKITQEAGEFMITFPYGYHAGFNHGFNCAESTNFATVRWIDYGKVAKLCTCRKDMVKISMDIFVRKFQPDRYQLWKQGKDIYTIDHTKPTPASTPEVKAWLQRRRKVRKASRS
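Material: N-terminal GST-fused human GASC-1 (KDM4C) fragment, residues 2-372. Input: 10 nM enzyme. Incubation: enzyme reaction 30 min, then detection 60 min, both room temperature. Doses: one test concentration per compound. Read-out basis: inhibition from TR-FRET ratio decrease. Detection: LANCE TR-FRET, excitation 340 nm, emissions 618 and 671 nm.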
T cruzi growth-1: T. cruzi intracellular proliferation inhibitors, primary screen, cell-based, beta-gal Tulahuen parasites, NIH3T3 host, luminescence; T. cruzi beta-gal in NIH3T3, GalScreen luminescence, 90 h; inhibition, % at 8.34 µM; 5.9% of 77,000 active; AID 624255, 2012;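 active = mean inhibition above about 93%, with at least 55% of replicates each passing it, limit read from the data, passing the limit was not always enough; inconclusive = only one of those two conditions holds; inactive = neither condition holds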
IDH1 R132H inh: inhibitors of IDH1 R132H reductase, primary screen, biochemical, plate reader, single point | diaphorase/resazurin fluorescence, 60 min | Isocitrate dehydrogenase [NADP] cytoplasmic (Homo sapiens), O75874 | 0.18% of 70,000 active | inhibition, % at 10 µM | AID 624101, 2012; in the data active = inhibition above about 34%; inconclusive = no clear call, values can overlap the other calls; inactive = below about 11%
Target sequence (O75874 whole entry R132H): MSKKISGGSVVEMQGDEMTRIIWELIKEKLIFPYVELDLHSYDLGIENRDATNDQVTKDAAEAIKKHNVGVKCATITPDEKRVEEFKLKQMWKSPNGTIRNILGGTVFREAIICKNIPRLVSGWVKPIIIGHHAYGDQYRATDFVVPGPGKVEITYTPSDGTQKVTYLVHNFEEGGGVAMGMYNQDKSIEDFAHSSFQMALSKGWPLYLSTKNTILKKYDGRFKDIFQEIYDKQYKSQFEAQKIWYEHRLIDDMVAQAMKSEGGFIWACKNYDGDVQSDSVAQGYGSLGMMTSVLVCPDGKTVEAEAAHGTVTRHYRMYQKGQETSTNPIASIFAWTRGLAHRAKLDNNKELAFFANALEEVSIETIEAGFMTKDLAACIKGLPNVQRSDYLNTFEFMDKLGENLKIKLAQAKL
T cruzi growth-2: T. cruzi intracellular proliferation inhibitors, confirmation, cell-based, NIH3T3 host, beta-gal parasite, luminescence, cherry-pick; shares compounds with T cruzi growth-1; T. cruzi beta-gal in NIH3T3, GalScreen luminescence, 90 h; inhibition, % at 8.35 µM; 72% of 5,600 active; AID 651739, 2012;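 active = mean replicate inhibition above about 95% and at least 55% of replicates individually reaching it, limit read from the data; inconclusive = only one of the two criteria is met; inactive = neither criterion is met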
T cruzi growth-3: inhibitors of intracellular T. cruzi replication, confirmation, NIH3T3 host cells, beta-gal parasites, cherry-pick, set 2; shares compounds with T cruzi growth-1; T. cruzi beta-gal in NIH3T3, GalScreen luminescence, 90 h; inhibition, % at 2.09 µM; 21% of 5,600 active;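 active = mean inhibition above about 95%, with at least 55% of replicates also reaching it, limit read from the data; inconclusive = meets just one of the two conditions; inactive = meets neither condition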
NIH3T3 tox: cytotoxicity in mouse NIH/3T3 fibroblasts, confirmation, cytotoxicity control for T. cruzi proliferation inhibitor project, cell-based, cherry-pick, single point; shares compounds with T cruzi growth-1; NIH/3T3 viability, CellTiter-Glo ATP luminescence, 90 h; cytotoxicity (signal decrease), % at 8.35 µM; 14% of 5,600 active; AID 651742, 2012;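 active = mean signal decrease across replicates above about 35% based on untreated-well scatter, with enough replicates individually passing, limit read from the data; inconclusive = no rule stated though some were filed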
NIH3T3 tox 2: NIH/3T3 fibroblast cytotoxicity, confirmation, cytotoxicity control, cell-based, cherry-pick, single point, set 2; shares compounds with T cruzi growth-1; NIH/3T3 viability, CellTiter-Glo ATP luminescence, 90 h; inhibition, % at 24.9 µM; 56% of 5,600 active; AID 651744, 2012;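 active = mean loss of cell viability signal at or above a set limit, and enough replicates individually reaching it; inconclusive = meets only the mean limit or only the replicate share; inactive = meets neither condition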
Each line names hits and unclear results; the compound was inactive in the other large screens (follow-up assays come after a bar, where shown). This is one part of a sample in which hits are shown more often than they occur.

O=C(Nc1cccc(F)c1)N1CCCCN2[C@@H](CO)[C@@H](c3ccc(-c4ccccc4F)cc3)[C@@H]2C1	none (no result: IDH1 R132H inh)
N#C[C@@H]1[C@@H](c2ccc(C#CC3CCCCC3)cc2)[C@H](CO)N1S(=O)(=O)c1ccccc1	none (no result: IDH1 R132H inh)
COc1ccc(C#Cc2ccc([C@H]3[C@@H](CO)N4CCCCN(C(=O)c5ccncc5)C[C@@H]34)cc2)cc1	T cruzi growth-1 116 (no result: IDH1 R132H inh) | T cruzi growth-2 104 | T cruzi growth-3 inactive | NIH3T3 tox inactive | NIH3T3 tox 2 inactive
Cc1noc(C)c1S(=O)(=O)N(C)C[C@H]1Oc2ccc(NS(=O)(=O)c3ccccc3)cc2CC(=O)N([C@@H](C)CO)C[C@@H]1C	none
COc1ccccc1-n1c(SCC(N)=O)nc2ccc(I)cc2c1=O	none (no result: KDM4C inh, T cruzi growth-1)
CC(=O)c1cccc(NC(=O)CCN2C(=O)c3ccccc3S2(=O)=O)c1	none (no result: KDM4C inh, T cruzi growth-1)
CC(C)C#Cc1ccc2c(c1)O[C@@H](CN(C)C(=O)Nc1ccccc1)[C@H](C)CN([C@@H](C)CO)S2(=O)=O	none (no result: T cruzi growth-1, IDH1 R132H inh)
COc1ccc(S(=O)(=O)N(C)C[C@@H]2OCCCC[C@@H](C)Oc3ccc(NC(=O)Nc4ccccc4)cc3C(=O)N([C@H](C)CO)C[C@@H]2C)cc1	none (no result: IDH1 R132H inh)
C[C@@H]1CCCCO[C@H](CN(C)Cc2ccc(C(F)(F)F)cc2)[C@H](C)CN([C@@H](C)CO)C(=O)c2cc(NC(=O)Nc3cccc4ccccc34)ccc2O1	T cruzi growth-1 inconclusive (no result: IDH1 R132H inh) | T cruzi growth-2 102.6 | T cruzi growth-3 109.0 | NIH3T3 tox inconclusive | NIH3T3 tox 2 inactive
C[C@H]1CCCCO[C@H](CN(C)Cc2ccncc2)[C@@H](C)CN([C@@H](C)CO)C(=O)c2cc(NC(=O)Nc3ccc(C(F)(F)F)cc3)ccc2O1	T cruzi growth-1 99.3 (no result: IDH1 R132H inh) | T cruzi growth-2 99.6 | T cruzi growth-3 inactive | NIH3T3 tox inactive | NIH3T3 tox 2 83.0
CC=Cc1ccc2n(c1=O)C[C@H]1[C@H](CO)[C@@H](C(=O)NCc3ccccc3F)N(S(C)(=O)=O)[C@@H]21 (mixture of isomers)	none (no result: IDH1 R132H inh)
O=C(N[C@@H]1C[C@H]2CC[C@@H]1C2)c1ccc(CSc2ccccc2)cc1	none (no result: KDM4C inh, T cruzi growth-1)
C[C@@H]1CN([C@@H](C)CO)C(=O)c2cc(C#CC3CCCCC3)cnc2O[C@H]1CN(C)S(=O)(=O)c1cccc(F)c1	none (no result: KDM4C inh, T cruzi growth-1)
Cc1ccccc1S(=O)(=O)NCC[C@H]1CC[C@@H](NC(=O)C2CCCCC2)[C@@H](CO)O1	none
C[C@@H]1CN([C@@H](C)CO)C(=O)c2cc(N(C)C)ccc2O[C@@H](C)CCCCO[C@H]1CN(C)Cc1ccc(C(F)(F)F)cc1	T cruzi growth-1 119 (no result: IDH1 R132H inh) | T cruzi growth-2 110 | T cruzi growth-3 108 | NIH3T3 tox inactive | NIH3T3 tox 2 87
CN1C(=O)c2cc(NC(=O)c3cccc(F)c3)ccc2OC[C@H]2O[C@@H](CC(=O)NCC3CCCCC3)CC[C@H]21	none (no result: IDH1 R132H inh)
O=C(NCc1cccnc1)c1ccc2c(c1)C(=O)N(CC1CCCO1)C2=O (stereo unspecified)	none (no result: KDM4C inh, T cruzi growth-1)
C[C@H]1CCCCO[C@H](CN(C)C(=O)Nc2ccccc2)[C@@H](C)CN([C@@H](C)CO)C(=O)c2cc(NC(=O)Nc3ccccc3)ccc2O1	T cruzi growth-1 98 | T cruzi growth-2 109 | T cruzi growth-3 inactive | NIH3T3 tox inactive | NIH3T3 tox 2 inactive
COc1ccc(CN(C)C[C@H]2OCCCC[C@H](C)Oc3ccc(NC(=O)C4CCCCC4)cc3C(=O)N([C@H](C)CO)C[C@@H]2C)cc1	none
C[C@H](O)C#Cc1ccc([C@H]2[C@@H](CO)N3CCCCN(C(=O)c4ccncc4)C[C@H]23)cc1	none (no result: IDH1 R132H inh)
C[C@@H]1CN([C@@H](C)CO)C(=O)c2cc(C#Cc3ccccn3)cnc2O[C@H]1CN(C)Cc1cccnc1	none
N#C[C@@H]1[C@@H](c2ccc(-c3ccncc3)cc2)[C@@H](CO)N1C(=O)Cc1ccccc1	T cruzi growth-1 inconclusive (no result: IDH1 R132H inh) | T cruzi growth-2 inactive | T cruzi growth-3 inactive | NIH3T3 tox inactive | NIH3T3 tox 2 28.4
Cc1ccc(S(=O)(=O)NC2(C(F)(F)F)C(=O)N(Cc3ccco3)C3=C2C(=O)CC(C)(C)C3)cc1 (stereo unspecified)	none (no result: KDM4C inh, T cruzi growth-1)
COc1ccc(NC(=O)N(C)C[C@@H]2OCCCC[C@H](C)Oc3ccc(NC(=O)C4CCCCC4)cc3C(=O)N([C@@H](C)CO)C[C@@H]2C)cc1	none
CCCC#Cc1ccc2c(c1)O[C@@H](CN(C)Cc1ccncc1)[C@@H](C)CN([C@@H](C)CO)S2(=O)=O	T cruzi growth-1 113 | T cruzi growth-2 102 | T cruzi growth-3 96 | NIH3T3 tox inactive | NIH3T3 tox 2 100
CN(C)c1ccc2c(c1)[C@@H]1C[C@@H](CC(=O)N3CCOCC3)O[C@@H](CO)[C@@H]1O2	KDM4C inh 43.8
C[C@H](O)C1=CC2(CC[C@@H]3C(C(=O)O)=CO[C@@H](O[C@@H]4O[C@H](CO)[C@@H](O)[C@H](O)[C@H]4O)[C@@H]32)OC1=O (stereo partly specified)	none (no result: KDM4C inh, T cruzi growth-1)
COc1ccc(-c2cnc3c(c2)C(=O)N([C@H](C)CO)C[C@H](C)[C@H](CN(C)C(=O)Cc2ccncc2)O3)cc1	none
Cc1cc(Cl)ccc1NC(=O)CNS(=O)(=O)c1ccc(Br)cc1	none (no result: KDM4C inh, T cruzi growth-1)
COc1ccc(CN(C)C[C@@H]2OCCCC[C@@H](C)Oc3ccc(NC(=O)C4CCCCC4)cc3C(=O)N([C@@H](C)CO)C[C@H]2C)cc1	none (no result: IDH1 R132H inh)
O=C(C[C@@H]1CC[C@H]2[C@@H](COC[C@H](O)CN2CCC(F)(F)F)O1)NCC1CCCCC1	T cruzi growth-1 109 (no result: IDH1 R132H inh) | T cruzi growth-2 inactive | T cruzi growth-3 inactive | NIH3T3 tox inactive | NIH3T3 tox 2 inactive
COCCNC(=O)[C@H]1[C@H](CO)[C@H]2Cn3c(ccc(-c4ccc(OC)cc4)c3=O)[C@@H]1N2C(=O)NC(C)C	T cruzi growth-1 100.3 (no result: IDH1 R132H inh) | T cruzi growth-2 inactive | T cruzi growth-3 inactive | NIH3T3 tox inactive | NIH3T3 tox 2 inactive
CC(=O)NC[C@@H]1[C@@H](c2ccc(C3=CCCCC3)cc2)[C@H](CO)N1C(=O)NC(C)C	none (no result: IDH1 R132H inh)
CC1(C)CC(=O)C(C=NCCN2CCN(C(=O)Nc3ccc(Cl)c(Cl)c3)CC2)=C(O)C1	none (no result: KDM4C inh, T cruzi growth-1)
C[C@H]1CN([C@@H](C)CO)S(=O)(=O)c2ccc(-c3cncnc3)cc2O[C@@H]1CN(C)Cc1ccccc1	T cruzi growth-1 106 | T cruzi growth-2 inconclusive | T cruzi growth-3 100 | NIH3T3 tox inactive | NIH3T3 tox 2 31
